The text below walks through data of ChEMBL document CHEMBL1156303, “Synthesis and SAR of N-(4-(4-alklylpiperazin-1-yl)phenyl)benzamides as muscarinic acetylcholine receptor subtype 1 (M1) anatgonists” (Bioorg Med Chem Lett, 2010).

Bounds are passed on as bounds.

The target in assay [1] is T1, Muscarinic acetylcholine receptor M5 (Homo sapiens, UniProt P08912).
T1 sequence (P08912 whole entry): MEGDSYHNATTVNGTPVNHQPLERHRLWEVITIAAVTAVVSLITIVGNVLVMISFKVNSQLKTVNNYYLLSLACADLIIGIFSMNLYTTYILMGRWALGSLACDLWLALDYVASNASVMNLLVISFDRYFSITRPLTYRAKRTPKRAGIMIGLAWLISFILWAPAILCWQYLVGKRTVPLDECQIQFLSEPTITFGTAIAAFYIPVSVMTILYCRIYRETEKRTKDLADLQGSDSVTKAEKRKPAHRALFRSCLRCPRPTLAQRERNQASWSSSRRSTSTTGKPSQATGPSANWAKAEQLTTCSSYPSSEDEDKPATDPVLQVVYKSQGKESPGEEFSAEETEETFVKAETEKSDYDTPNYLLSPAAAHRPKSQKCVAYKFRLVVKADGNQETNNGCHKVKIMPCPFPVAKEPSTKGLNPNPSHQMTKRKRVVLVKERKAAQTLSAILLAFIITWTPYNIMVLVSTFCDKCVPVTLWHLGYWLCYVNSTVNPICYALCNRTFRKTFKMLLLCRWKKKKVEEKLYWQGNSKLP
Put plainly: Antagonist activity at human muscarinic M5 receptor expressed in CHO-K1 cells assessed as inhibition of acetylcholine-induced calcium mobilization. Format: functional, cell-based. On the technique in general: A change in cytosolic calcium serves as a functional read-out for many receptors and channels.

The target in assay [2] is T2, Muscarinic acetylcholine receptor M1 (Homo sapiens, UniProt P11229).
T2 sequence (P11229 whole entry): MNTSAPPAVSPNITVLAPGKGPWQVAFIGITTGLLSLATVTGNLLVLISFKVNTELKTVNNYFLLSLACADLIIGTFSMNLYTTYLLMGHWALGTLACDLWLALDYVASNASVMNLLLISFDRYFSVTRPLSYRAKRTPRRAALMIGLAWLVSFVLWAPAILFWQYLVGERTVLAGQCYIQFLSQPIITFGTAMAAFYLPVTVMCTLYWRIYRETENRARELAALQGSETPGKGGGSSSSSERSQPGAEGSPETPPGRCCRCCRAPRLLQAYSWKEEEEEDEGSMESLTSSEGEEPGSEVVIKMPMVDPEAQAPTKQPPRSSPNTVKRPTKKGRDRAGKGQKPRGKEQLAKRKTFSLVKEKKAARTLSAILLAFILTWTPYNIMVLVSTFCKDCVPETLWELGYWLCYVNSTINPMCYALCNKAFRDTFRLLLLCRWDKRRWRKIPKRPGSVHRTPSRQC
Description: Antagonist activity at human muscarinic M1 receptor expressed in CHO-K1 cells assessed as inhibition of acetylcholine-induced calcium mobilization. Format: functional, cell-based.

The target of assay [3] is Muscarinic acetylcholine receptor M3 (Homo sapiens, UniProt P20309). Put plainly: Antagonist activity at human muscarinic M3 receptor expressed in CHO-K1 cells assessed as inhibition of acetylcholine-induced calcium mobilization. Format: functional, cell-based.
Chain of Muscarinic acetylcholine receptor M3 (P20309 whole entry): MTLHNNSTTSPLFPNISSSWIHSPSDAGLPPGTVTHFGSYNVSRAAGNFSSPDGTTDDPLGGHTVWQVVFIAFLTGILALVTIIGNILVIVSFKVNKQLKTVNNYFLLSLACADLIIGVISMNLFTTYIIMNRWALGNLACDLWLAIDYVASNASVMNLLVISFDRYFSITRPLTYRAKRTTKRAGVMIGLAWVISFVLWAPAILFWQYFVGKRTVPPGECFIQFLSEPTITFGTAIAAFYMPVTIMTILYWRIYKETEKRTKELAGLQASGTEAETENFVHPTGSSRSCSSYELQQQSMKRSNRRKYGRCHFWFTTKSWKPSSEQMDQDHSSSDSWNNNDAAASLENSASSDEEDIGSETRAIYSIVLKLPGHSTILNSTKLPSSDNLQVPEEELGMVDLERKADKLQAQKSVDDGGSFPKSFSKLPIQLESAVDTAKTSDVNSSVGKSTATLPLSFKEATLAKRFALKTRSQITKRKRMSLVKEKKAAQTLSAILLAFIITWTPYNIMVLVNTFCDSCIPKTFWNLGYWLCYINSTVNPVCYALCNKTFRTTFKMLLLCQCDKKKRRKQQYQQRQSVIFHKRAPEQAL
Assay [4] is described as follows: Selectivity ratio of muscarinic M3 receptor over muscarinic M2 receptor.
Assay [5] deals with T3, Muscarinic acetylcholine receptor M2 (Homo sapiens, UniProt P08172).
T3 sequence (P08172 whole entry): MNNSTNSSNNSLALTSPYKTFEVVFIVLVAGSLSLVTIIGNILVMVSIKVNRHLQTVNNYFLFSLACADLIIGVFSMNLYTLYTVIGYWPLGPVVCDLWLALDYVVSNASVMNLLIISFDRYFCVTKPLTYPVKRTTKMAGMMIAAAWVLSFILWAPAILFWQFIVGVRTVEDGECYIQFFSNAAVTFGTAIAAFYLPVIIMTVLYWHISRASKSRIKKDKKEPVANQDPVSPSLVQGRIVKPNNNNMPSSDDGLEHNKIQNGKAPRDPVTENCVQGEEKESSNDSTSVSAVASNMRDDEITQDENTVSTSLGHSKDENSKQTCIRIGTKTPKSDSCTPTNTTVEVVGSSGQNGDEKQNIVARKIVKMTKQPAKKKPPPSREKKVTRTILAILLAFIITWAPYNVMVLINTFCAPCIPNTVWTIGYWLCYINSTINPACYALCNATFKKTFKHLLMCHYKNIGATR
Put plainly: Antagonist activity at human muscarinic M2 receptor expressed in CHO-K1 cells coexpressing Gqi5 chimeric G-protein assessed as inhibition of acetylcholine-induced calcium mobilization. The assay is classed as functional, cell-based. In outline:
(§1)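 Stable muscarinic cell lines (hM2 and hM4 stably transfected with Gqi5 chimera) plated overnight, then loaded with 2 µM Fluo-4 AM in HBSS with 20 mM HEPES and 2.5 mM probenecid, pH 7.4, for 45 min at 37°C. Dye replaced with assay buffer. Cells pre-incubated with compound at 10 µM or across a concentration-response curve, then challenged with sub-maximal acetylcholine or carbachol. Read-out: calcium mobilization.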

Assay [6] deals with T4, Muscarinic acetylcholine receptor M4 (Homo sapiens, UniProt P08173).
T4 sequence (P08173 whole entry): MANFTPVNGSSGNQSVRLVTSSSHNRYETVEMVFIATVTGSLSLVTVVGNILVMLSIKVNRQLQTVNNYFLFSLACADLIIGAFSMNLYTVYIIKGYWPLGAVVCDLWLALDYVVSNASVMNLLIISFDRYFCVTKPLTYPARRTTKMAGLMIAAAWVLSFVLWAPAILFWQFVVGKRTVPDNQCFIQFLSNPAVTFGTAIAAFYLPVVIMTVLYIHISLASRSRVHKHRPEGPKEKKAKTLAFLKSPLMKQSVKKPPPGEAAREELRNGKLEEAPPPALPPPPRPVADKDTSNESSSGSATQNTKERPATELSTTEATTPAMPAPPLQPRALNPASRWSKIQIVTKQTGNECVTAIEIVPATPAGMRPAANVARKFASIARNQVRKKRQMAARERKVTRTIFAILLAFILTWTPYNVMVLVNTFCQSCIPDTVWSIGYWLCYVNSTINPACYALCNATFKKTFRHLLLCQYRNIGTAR
Put plainly: Antagonist activity at human muscarinic M4 receptor expressed in CHO-K1 cells coexpressing Gqi5 chimeric G-protein assessed as inhibition of acetylcholine-induced calcium mobilization. Format: functional, cell-based. A digest of the protocol:
as §1

Assay [7] concerns the target T5, Muscarinic acetylcholine receptor M5 (Homo sapiens) (UniProt P08912).
T5 sequence (whole entry): T1 sequence (P08912 whole entry)
Description: Antagonist activity at human muscarinic M5 receptor expressed in CHO-K1 cells assessed as inhibition of acetylcholine-induced calcium mobilization at 10 uM. Format: functional, cell-based.

The term IC50 denotes the concentration at which inhibition is half-maximal.

Regarding `CCN1CCN(c2ccc(NC(=O)c3ccccc3OC)cc2Cl)CC1`, the IC50 in assay [1] is 1.3 µM; in assay [2], 0.82 µM; in assay [3], 5.6 µM.

As for `Cc1ccc(N2C[C@@H]3[C@H](C2)[C@H]3NC(=O)C(O)(c2ccccc2)C2CCCCC2)cc1` (stereo partly specified), the Selectivity ratio in assay [4] stood at 20.

For the compound `CCN1CCN(c2ccc(NC(=O)c3ccccc3)cc2Cl)CC1`, the IC50 in assay [5] was above 10 µM; in assay [1], above 10 µM; in assay [2], 3.2 µM; in assay [3], above 10 µM; in assay [6], above 10 µM.

Regarding `CCN1CCN(c2ccc(NC(=O)c3cc(C(F)(F)F)cc(C(F)(F)F)c3)cc2Cl)CC1`, the IC50 is above 10 µM in assay [5]; 10 µM in assay [7]; above 10 µM in assay [1]; 2.6 µM in assay [2]; above 10 µM in assay [3]; 3.7 µM in assay [6].

On to `CCN1CCN(c2ccc(NC(=O)c3cccc(C(F)(F)F)c3)cc2Cl)CC1`, for which the IC50 in assay [5] is above 10 µM; in assay [1], 4.1 µM; in assay [2] it was 2.9 µM; in assay [3] it was 4.3 µM; in assay [6], 3.7 µM.

Take `CCN1CCN(c2ccc(NC(=O)c3ccc(OC)cc3)cc2Cl)CC1`: the 50% inhibitory concentration (IC50) in assay [1] was above 10 µM; in assay [2], 3.2 µM; in assay [3], above 10 µM.

As to `CCN1CCN(c2ccc(NC(=O)c3cccc(C)c3)cc2Cl)CC1`, the IC50 in assay [1] was 3.5 µM; in assay [2], 2.1 µM; in assay [3] it was above 10 µM.

Consider `CCN1CCN(c2ccc(NC(=O)c3ccccc3Cl)cc2Cl)CC1`, for which the figures for the IC50 in assay [1] and in assay [2] were 2.3 µM and 0.96 µM, respectively.

In the case of `CCN1CCN(c2ccc(NC(=O)c3cc(C(F)(F)F)ccc3C(F)(F)F)cc2Cl)CC1`, the IC50 was determined as 2.7 µM in assay [5]; 4.1 µM in assay [1]; 0.49 µM in assay [2]; 4.2 µM in assay [3]; 1.5 µM in assay [6].

With `CCN1CCN(c2ccc(NC(=O)c3ccc(F)c(F)c3)cc2Cl)CC1`, the IC50 was above 10 µM in assay [5]; above 10 µM in assay [1]; 4.7 µM in assay [2]; above 10 µM in assay [3]; above 10 µM in assay [6].

On to `CCN1CCN(c2ccc(NC(=O)c3ccc(C)cc3)cc2Cl)CC1`, for which the IC50 is above 10 µM in assay [5]; 6.9 µM in assay [1]; 2.9 µM in assay [2]; 3.7 µM in assay [3]; above 10 µM in assay [6].

As to `CCN1CCN(c2ccc(NC(=O)c3c(F)c(F)c(F)c(F)c3F)cc2Cl)CC1`, the IC50 in assay [1] is 0.83 µM; in assay [2] it was 0.35 µM; in assay [3], 3.7 µM.
